Assay results taken from BindingDB's records for doi:10.1021/acs.jmedchem.8b02026 (Leiden University, 2019).

Experiments:
Adenosine receptor A3 [1] = biological target: T1, Adenosine receptor A3 (Homo sapiens, UniProt P0DMS8); assay: Displacement of [3H]PSB11 from human A3 adenosine receptor expressed in CHO cell membranes measured after 2 hrs by scintillation spectrometric method
T1 sequence (P0DMS8 whole entry): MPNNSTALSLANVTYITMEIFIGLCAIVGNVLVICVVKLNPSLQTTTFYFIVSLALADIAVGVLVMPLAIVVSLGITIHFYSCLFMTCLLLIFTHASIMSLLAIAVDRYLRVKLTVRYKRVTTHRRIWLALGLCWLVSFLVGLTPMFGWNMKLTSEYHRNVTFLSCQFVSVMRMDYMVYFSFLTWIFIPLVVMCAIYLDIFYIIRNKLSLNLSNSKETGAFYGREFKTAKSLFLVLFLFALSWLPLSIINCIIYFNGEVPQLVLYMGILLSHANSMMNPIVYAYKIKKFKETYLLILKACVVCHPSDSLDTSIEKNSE

Adenosine receptor A2a = Adenosine receptor A2a (Homo sapiens, UniProt P29274); assay: Displacement of [3H]ZM241385 from human A2A adenosine receptor expressed in HEK293 cell membranes measured after 2 hrs by scintillation spectrometric method
Sequence of Adenosine receptor A2a (P29274 whole entry): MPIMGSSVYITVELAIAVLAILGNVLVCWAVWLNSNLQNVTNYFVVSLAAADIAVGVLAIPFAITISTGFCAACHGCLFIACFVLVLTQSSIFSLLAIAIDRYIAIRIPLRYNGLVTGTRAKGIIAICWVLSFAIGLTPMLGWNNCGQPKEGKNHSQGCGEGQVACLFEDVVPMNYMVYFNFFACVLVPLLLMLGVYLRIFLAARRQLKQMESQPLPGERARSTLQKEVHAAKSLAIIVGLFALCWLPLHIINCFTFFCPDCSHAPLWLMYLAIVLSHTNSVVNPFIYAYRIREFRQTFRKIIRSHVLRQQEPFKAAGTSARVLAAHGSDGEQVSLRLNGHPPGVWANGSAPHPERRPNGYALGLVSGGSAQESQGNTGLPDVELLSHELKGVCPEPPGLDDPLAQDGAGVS

Adenosine receptor A1 = biological target: T2, Adenosine receptor A1 (Homo sapiens, UniProt P30542); assay: Displacement of [3H]DPCPX from human A1 adenosine receptor expressed in CHO cell membranes measured after 2 hrs by scintillation spectrometric method
T2 sequence (P30542 whole entry): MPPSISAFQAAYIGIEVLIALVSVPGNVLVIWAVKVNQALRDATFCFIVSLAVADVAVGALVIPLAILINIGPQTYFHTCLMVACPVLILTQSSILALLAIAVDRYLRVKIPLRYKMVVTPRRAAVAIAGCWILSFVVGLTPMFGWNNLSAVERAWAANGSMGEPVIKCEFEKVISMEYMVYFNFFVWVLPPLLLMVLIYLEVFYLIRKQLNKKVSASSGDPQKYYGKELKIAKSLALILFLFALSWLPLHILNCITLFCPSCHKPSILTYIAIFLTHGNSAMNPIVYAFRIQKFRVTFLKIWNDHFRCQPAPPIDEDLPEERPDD

Adenosine receptor A3 [2] = biological target: T3, Adenosine receptor A3 (Homo sapiens, UniProt P0DMS8, Y265F); assay: Displacement of [3H]PSB11 from human A3 adenosine receptor Y265F (7.36) mutant transiently expressed in CHOK1 cell membranes measured after 2 hrs by scintillation spectrometric method
T3 sequence (P0DMS8 whole entry): T1 sequence (P0DMS8 whole entry)
In short: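 Membranes (15 µg) in 50 mM Tris-HCl, 5 mM MgCl2, 0.01% CHAPS, 1 mM EDTA, pH 7.4. Six competitor concentrations with ~10 nM [3H]PSB-11, 2 h at 25 °C. NSB from 100 µM NECA; filtration and scintillation counting; one-site fit. Three experiments, duplicate.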

Row | Structure (SMILES) | Ki (Adenosine receptor A3 [1]) [nM] | also measured
1 | CCCn1c(=O)c2c(nc3cc(OC)ccn32)n(CCCCOC(=O)c2cccc(S(=O)(=O)F)c2)c1=O | 79 | 
2 | CCCn1c(=O)c2c(nc3cc(OC)ccn32)n(CCCNC(=O)c2ccc(S(C)(=O)=O)cc2)c1=O |  | Ki (Adenosine receptor A2a): 6310 nM; Ki (Adenosine receptor A1): 15800 nM; IC50 (Adenosine receptor A3 [2]): 794 nM
3 | CCCn1c(=O)c2c(nc3cc(OC)ccn32)n(CCOC(=O)c2ccc(S(=O)(=O)F)cc2)c1=O | 200 | 
4 | CCCn1c(=O)c2c(nc3cc(OC)ccn32)n(CCCOC(=O)c2ccc(S(=O)(=O)F)cc2)c1=O | 20 | 
5 | CCCn1c(=O)c2c(nc3cc(OC)ccn32)n(CCOC(=O)c2cccc(S(=O)(=O)F)c2)c1=O | 398 | 
6 | CCCn1c(=O)c2c(nc3cc(OC)ccn32)n(CCCCNC(=O)c2cccc(S(=O)(=O)F)c2)c1=O | 158 | 
7 | CCCn1c(=O)c2c(nc3cc(OC)ccn32)n(CCCNC(=O)c2ccc(S(=O)(=O)F)cc2)c1=O |  | Ki (Adenosine receptor A2a): 1260 nM; Ki (Adenosine receptor A1): 794 nM
8 | CCCn1c(=O)c2c(nc3cc(OC)ccn32)n(CCCCOC(=O)c2ccc(S(=O)(=O)F)cc2)c1=O | 32 | 
9 | CCCn1c(=O)c2c(nc3cc(OC)ccn32)n(CCCOC(=O)c2cccc(S(=O)(=O)F)c2)c1=O | 100 | 
10 | CCCn1c(=O)c2c(nc3cc(OC)ccn32)n(CCCCNC(=O)c2ccc(S(=O)(=O)F)cc2)c1=O | 32 | 
11 | CCCn1c(=O)c2c(nc3cc(OC)ccn32)n(CCCNC(=O)c2cccc(S(=O)(=O)F)c2)c1=O | 32 | 
